# pIC50: −log10 of the molar value. Active and inactive are the calls of the source. The calls are words filed in the database; no cut-off is given here.
# How the values were obtained:
# [1] = Growth inhibition of human Hs 578T cells assessed as cell growth at 10^-5 M after 48 hrs by sulforhodamine B assay; assay type: functional; conditions: read-out: Activity
# How it was run: (§1)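 NCI 60-cell panel single high-dose screen: compound applied at 10^-5 M for 48 h, endpoint by sulforhodamine B protein-binding dye. Values reported as growth percent of treated cells relative to untreated control cells.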
# HCT-15 = experiment: Growth inhibition of human HCT15 cells assessed as cell growth at 10^-5 M after 48 hrs by sulforhodamine B assay; assay type: functional; conditions: HCT-15, 48 h, read-out: Activity; how it was run: as §1
# M14 = experiment: Growth inhibition of human M14 cells assessed as cell growth at 10^-5 M after 48 hrs by sulforhodamine B assay; assay type: functional; conditions: M14, 48 h, read-out: Activity
# How it was run: (§2)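 NCI-60 single high-dose screen run under the NCI protocol. Cells were incubated with compound at 10^-5 M for 48 h. The end point was determined by sulforhodamine B protein staining. Results are reported as percent growth of treated cells relative to untreated control cells.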
# SF-539 = experiment: Growth inhibition of human SF539 cells assessed as cell growth at 10^-5 M after 48 hrs by sulforhodamine B assay; assay type: functional; conditions: SF-539, 48 h, read-out: Activity; how it was run: as §2
# Staphylococcus equorum = experiment: Antibacterial activity against Staphylococcus equorum assessed as zone of inhibition at 5 uL and 32 degC after 36 hrs at by disk diffusion method; assay type: functional
# How it was run: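 Disc diffusion on AC agar, each strain spread evenly over the medium; test compounds given as 1% (w/v) DMSO solutions. Plates covered and incubated 36 h at 32 °C, then the diameter of the zone of inhibited growth measured in mm. Tetracycline served as antibacterial reference.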
# HOP-62 = experiment: Growth inhibition of human HOP62 cells assessed as cell growth at 10^-5 M after 48 hrs by sulforhodamine B assay; assay type: functional; conditions: HOP-62, 48 h, read-out: Activity; how it was run: as §1
# CCRF-CEM = experiment: Growth inhibition of human CCRF-CEM cells assessed as cell growth at 10^-5 M after 48 hrs by sulforhodamine B assay; assay type: functional; conditions: read-out: Activity; how it was run: as §1
# SK-MEL-5 = experiment: Growth inhibition of human SK-MEL-5 cells assessed as cell growth at 10^-5 M after 48 hrs by sulforhodamine B assay; assay type: functional; conditions: SK-MEL-5, 48 h, read-out: Activity
# How it was run: (§3)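 NCI 60-cell panel single-dose screen under the NCI protocol. Cells are exposed to compound at one concentration (10^-5 M) for 48 h. The end point is protein staining with sulforhodamine B. Each line is reported as percent growth of treated cells relative to untreated control cells.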
# Malme-3M = experiment: Growth inhibition of human MALME-3M cells assessed as cell growth at 10^-5 M after 48 hrs by sulforhodamine B assay; assay type: functional; conditions: read-out: Activity; how it was run: as §2
# BT-549 = experiment: Growth inhibition of human BT549 cells assessed as cell growth at 10^-5 M after 48 hrs by sulforhodamine B assay; assay type: functional; conditions: BT-549, 48 h, read-out: Activity; how it was run: as §1
# T47D = experiment: Growth inhibition of human T47D cells assessed as cell growth at 10^-5 M after 48 hrs by sulforhodamine B assay; assay type: functional; conditions: read-out: Activity; how it was run: as §3
# A498 = experiment: Growth inhibition of human A498 cells assessed as cell growth at 10^-5 M after 48 hrs by sulforhodamine B assay; assay type: functional; conditions: A498, 48 h, read-out: Activity; how it was run: as §1
# MDA-MB-468 = experiment: Growth inhibition of human MDA-MB-468 cells assessed as cell growth at 10^-5 M after 48 hrs by sulforhodamine B assay; assay type: functional; conditions: MDA-MB-468, 48 h, read-out: Activity; how it was run: as §2
# UO-31 = experiment: Growth inhibition of human UO31 cells assessed as cell growth at 10^-5 M after 48 hrs by sulforhodamine B assay; assay type: functional; conditions: UO-31, 48 h, read-out: Activity; how it was run: as §3
# HT-29 = experiment: Growth inhibition of human HT-29 cells assessed as cell growth at 10^-5 M after 48 hrs by sulforhodamine B assay; assay type: functional; conditions: HT-29, 48 h, read-out: Activity; how it was run: as §1
# NCI-H23 = experiment: Growth inhibition of human NCI-H23 cells assessed as cell growth at 10^-5 M after 48 hrs by sulforhodamine B assay; assay type: functional; conditions: NCI-H23, 48 h, read-out: Activity; how it was run: as §2
# KM12 = experiment: Growth inhibition of human KM12 cells assessed as cell growth at 10^-5 M after 48 hrs by sulforhodamine B assay; assay type: functional; conditions: KM12, 48 h, read-out: Activity; how it was run: as §1
# A549 = experiment: Growth inhibition of human A549 cells assessed as cell growth at 10^-5 M after 48 hrs by sulforhodamine B assay; assay type: functional; conditions: A549, 48 h, read-out: Activity; how it was run: as §1
# U-251 = experiment: Growth inhibition of human U251 cells assessed as cell growth at 10^-5 M after 48 hrs by sulforhodamine B assay; assay type: functional; conditions: U-251, 48 h, read-out: Activity; how it was run: as §3
# 786-0 = experiment: Growth inhibition of human 786-0 cells assessed as cell growth at 10^-5 M after 48 hrs by sulforhodamine B assay; assay type: functional; conditions: 786-0, 48 h, read-out: Activity; how it was run: as §1
# SK-OV-3 = experiment: Growth inhibition of human SKOV3 cells assessed as cell growth at 10^-5 M after 48 hrs by sulforhodamine B assay; assay type: functional; conditions: SK-OV-3, 48 h, read-out: Activity; how it was run: as §3
# HL-60 = experiment: Cytotoxicity against human HL60 cells after 24 hrs by MTT assay; assay type: functional, cell-based; conditions: HL-60, 24 h
# How it was run: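 HL-60 cells kept in RPMI 1640 with 10% FBS, no antibiotics, 37 °C, humidified 5% CO2. Cells (9 × 10^5 cells/mL) exposed to compound in 96-well plates for 24 h at 37 °C. MTT in PBS (5 mg/mL) added for 2 h, then DMSO, shaken 1 h and read photometrically. IC50 determined; cisplatin reference.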
# NCI/ADR-RES = experiment: Growth inhibition of human NCI/ADR-RES cells assessed as cell growth at 10^-5 M after 48 hrs by sulforhodamine B assay; assay type: functional; conditions: read-out: Activity; how it was run: as §2
# CAKI-1 = experiment: Growth inhibition of human Caki1 cells assessed as cell growth at 10^-5 M after 48 hrs by sulforhodamine B assay; assay type: functional; conditions: CAKI-1, 48 h, read-out: Activity; how it was run: as §1
# UACC-62 = experiment: Growth inhibition of human UACC62 cells assessed as cell growth at 10^-5 M after 48 hrs by sulforhodamine B assay; assay type: functional; conditions: UACC-62, 48 h, read-out: Activity; how it was run: as §3
# EKVX = experiment: Growth inhibition of human EKVX cells assessed as cell growth at 10^-5 M after 48 hrs by sulforhodamine B assay; assay type: functional; conditions: read-out: Activity; how it was run: as §1
# Yarrowia lipolytica = experiment: Antifungal activity against Yarrowia lipolytica assessed as zone of inhibition at 5 uL and 28 degC after 36 hrs by disk diffusion method; assay type: functional
# How it was run: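 Agar disc diffusion with the test compound applied as a 1% (w/v) DMSO solution. Yeasts were grown on AC agar and Aspergillus niger on potato dextrose broth agar, each strain spread evenly. Plates were covered and kept 36 h at 28 °C, and the inhibition zone diameter was read in mm. Clotrimazole served as reference.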
# MOLT-4 = experiment: Growth inhibition of human MOLT4 cells assessed as cell growth at 10^-5 M after 48 hrs by sulforhodamine B assay; assay type: functional; conditions: MOLT-4, 48 h, read-out: Activity; how it was run: as §2
# OVCAR-8 = experiment: Growth inhibition of human OVCAR8 cells assessed as cell growth at 10^-5 M after 48 hrs by sulforhodamine B assay; assay type: functional; conditions: OVCAR-8, 48 h, read-out: Activity; how it was run: as §2
SMILES,growth at 10 µM [1] [%],growth at 10 µM (HCT-15) [%],growth at 10 µM (M14) [%],growth at 10 µM (SF-539) [%],diameter of the inhibition zone (DIZ) (Staphylococcus equorum),growth at 10 µM (HOP-62) [%],growth at 10 µM (CCRF-CEM) [%],growth at 10 µM (SK-MEL-5) [%],growth at 10 µM (Malme-3M) [%],growth at 10 µM (BT-549) [%],growth at 10 µM (T47D) [%],growth at 10 µM (A498) [%],growth at 10 µM (MDA-MB-468) [%],growth at 10 µM (UO-31) [%],growth at 10 µM (HT-29) [%],growth at 10 µM (NCI-H23) [%],growth at 10 µM (KM12) [%],growth at 10 µM (A549) [%],growth at 10 µM (U-251) [%],growth at 10 µM (786-0) [%],further results
CC(C)CCC[C@@H](C)[C@H]1CC[C@H]2C3=CCn4c(=O)ccc(=O)n4[C@@H]3CC[C@]12C,-12.2,-63.7,-87.1,-96.8,inactive,-93.3,-2.44,-79.3,-98,-30.9,-75.2,-94.8,-49,-88.5,-97.5,-55.4,-65.5,-79.3,-96.9,-100,growth at 10 µM (SK-OV-3): -100%; pIC50 (HL-60): 7.52; growth at 10 µM (NCI/ADR-RES): -28.8%; growth at 10 µM (CAKI-1): -91.6%; growth at 10 µM (UACC-62): -82.4%; growth at 10 µM (EKVX): -82.2%; diameter of the inhibition zone (DIZ) (Yarrowia lipolytica): 7 mm; growth at 10 µM (MOLT-4): -23.6%; growth at 10 µM (OVCAR-8): -39.7%
CC(C)CCC[C@@H](C)[C@H]1CC[C@H]2C3=CC[C@@H]4C(=O)C=CC(=O)[C@@H]4[C@@H]3CC[C@]12C,8.12,11.3,5.05,38.2,inactive,12.1,17,-3.37,17.5,-1.63,-18.9,-6.21,2.69,-67.9,7.56,8.4,-10.1,8.75,11.5,-5.66,growth at 10 µM (SK-OV-3): 10.5%; pIC50 (HL-60): 6.15; growth at 10 µM (NCI/ADR-RES): 7.87%; growth at 10 µM (CAKI-1): -56.3%; growth at 10 µM (UACC-62): -63.2%; growth at 10 µM (EKVX): -10%; diameter of the inhibition zone (DIZ) (Yarrowia lipolytica): inactive; growth at 10 µM (MOLT-4): 10.4%; growth at 10 µM (OVCAR-8): 0.17%
CC(C)CCC[C@@H](C)[C@H]1CC[C@H]2[C@@H]3CCN4C(=O)CCC(=O)N4[C@@H]3CC[C@]12C,97,106,90.5,104,9 mm,87.7,87.4,96.4,95.6,84.7,64.4,89.2,122,76.3,87.9,87,105,84.1,106,83.8,growth at 10 µM (SK-OV-3): 99.3%; pIC50 (HL-60): 4.52; growth at 10 µM (NCI/ADR-RES): 94.6%; growth at 10 µM (CAKI-1): 73.5%; growth at 10 µM (UACC-62): 88.1%; growth at 10 µM (EKVX): 83.3%; diameter of the inhibition zone (DIZ) (Yarrowia lipolytica): 15 mm; growth at 10 µM (MOLT-4): 87.2%; growth at 10 µM (OVCAR-8): 93.5%

# From ChEMBL document CHEMBL1806372, “Cytotoxic ring A-modified steroid analogues derived from Grundmann's ketone” (Eur J Med Chem, 2011)
